Here are results for 6 molecules from ChEMBL document CHEMBL2331099, “Design, synthesis and aromatase inhibitory activities of novel indole-imidazole derivatives” (Bioorg Med Chem Lett, 2013).

Data set [1] deals with T1, Aromatase (Homo sapiens, UniProt P11511).
T1 sequence (P11511 whole entry): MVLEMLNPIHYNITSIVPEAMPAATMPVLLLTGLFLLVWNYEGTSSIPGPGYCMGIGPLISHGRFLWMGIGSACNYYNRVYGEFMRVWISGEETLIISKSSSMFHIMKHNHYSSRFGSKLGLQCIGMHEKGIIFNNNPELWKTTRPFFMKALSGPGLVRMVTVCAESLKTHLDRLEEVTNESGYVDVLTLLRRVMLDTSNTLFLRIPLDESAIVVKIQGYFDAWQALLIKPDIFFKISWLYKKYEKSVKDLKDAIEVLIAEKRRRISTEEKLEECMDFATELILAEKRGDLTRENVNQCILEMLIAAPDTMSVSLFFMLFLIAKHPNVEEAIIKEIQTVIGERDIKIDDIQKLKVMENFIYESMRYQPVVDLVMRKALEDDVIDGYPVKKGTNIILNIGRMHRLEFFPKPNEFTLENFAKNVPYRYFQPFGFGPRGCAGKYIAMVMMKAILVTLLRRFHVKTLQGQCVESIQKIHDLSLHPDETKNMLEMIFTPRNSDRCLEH
Briefly: Inhibition of human placental microsome aromatase after 30 mins by ELISA. The method in brief: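 Aromatase (P450 arom) source: human placental microsomes. Activity read as estrone formed, quantified by a commercial estrone enzyme immunoassay (ELISA). Values are means of at least three experiments, each run in triplicate.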
On the technique in general: ELISA stands for enzyme-linked immunosorbent assay.

Data set [2] addresses T1, Aromatase. Nature of the data set: Ratio of letrozole IC50 to compound IC50 for human placental microsome aromatase. In short, it runs like this: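 Both IC50s come from the human placental microsome aromatase assay with estrone measured by ELISA. Each IC50 is the mean of at least three experiments, each run in triplicate.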

The term IC50 denotes the midpoint of a concentration-inhibition curve. The molecule `Cc1ccc2cc(Cn3ccnc3)n(-c3ccc(C#N)cc3)c2c1` displayed an IC50 against Aromatase [1] of 27 nM. Also, the “Ratio IC50” value on Aromatase [2] was 0.612.
On the same counts, the results for `COc1ccc(-n2c(Cn3ccnc3)cc3ccccc32)cc1` are 77.4 nM and 0.2137.
`COc1ccc(-n2c(Cn3ccnc3)cc3ccc(Cl)cc32)cc1` displayed an IC50 at Aromatase [1] of 203 nM. Also, on Aromatase [2], the “Ratio IC50” value came to 0.0813.
Turning to `COc1ccc(-n2c(Cn3ccnc3)cc3ccc(C)cc32)cc1`, the midpoint of inhibition against Aromatase [1], the IC50, lay at 139 nM. The “Ratio IC50” value at Aromatase [2] came out at 0.1192.
On the same counts, the results for `Cc1ccc2cc(Cn3ccnc3)n(-c3ccccc3)c2c1` are 21.4 nM and 0.7728.
For the molecule `COc1ccc2cc(Cn3ccnc3)n(-c3ccc(F)cc3)c2c1`, the IC50 on Aromatase [1] came out at 48.9 nM. Moreover, the “Ratio IC50” value on Aromatase [2] is on record as 0.3378.
